{"source": "ChEMBL document CHEMBL4007452", "about": "“Discovery of an Orally Selective Inhibitor of Signal Transducer and Activator of Transcription 3 Using Advanced Multiple Ligand Simultaneous Docking” (J Med Chem, 2017)", "key": {"[1]": {"system": "Mus musculus", "test": "Toxicity in BALB/c nude mouse xenografted with human MDA-MB-231 cells assessed as lung damage at 2.5 to 10 mg/kg, po qd administered for 32 days by H&E staining based light microscopy", "assay_type": "organism-based", "details": "in vivo, 768 h", "how_it_was_run": "(§1)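 6-week-old female athymic SPF BALB/c nude mice received 5 x 10^6 MDA-MB-231 cells s.c. in the flank. Oral treatment began once tumors reached about 100 mm3, with 8 mice per group and a saline vehicle control. […] Treatment lasted 32 days. Heart, liver, spleen, lung and kidney were fixed 48 h in 10% neutral-buffered formaldehyde, paraffin-embedded, cut at 5 µm, H&E-stained and examined by light microscopy.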"}, "[2]": {"target": "T1, Signal transducer and activator of transcription 5A (Homo sapiens) (UniProt P42229)", "T1 sequence (whole entry)": "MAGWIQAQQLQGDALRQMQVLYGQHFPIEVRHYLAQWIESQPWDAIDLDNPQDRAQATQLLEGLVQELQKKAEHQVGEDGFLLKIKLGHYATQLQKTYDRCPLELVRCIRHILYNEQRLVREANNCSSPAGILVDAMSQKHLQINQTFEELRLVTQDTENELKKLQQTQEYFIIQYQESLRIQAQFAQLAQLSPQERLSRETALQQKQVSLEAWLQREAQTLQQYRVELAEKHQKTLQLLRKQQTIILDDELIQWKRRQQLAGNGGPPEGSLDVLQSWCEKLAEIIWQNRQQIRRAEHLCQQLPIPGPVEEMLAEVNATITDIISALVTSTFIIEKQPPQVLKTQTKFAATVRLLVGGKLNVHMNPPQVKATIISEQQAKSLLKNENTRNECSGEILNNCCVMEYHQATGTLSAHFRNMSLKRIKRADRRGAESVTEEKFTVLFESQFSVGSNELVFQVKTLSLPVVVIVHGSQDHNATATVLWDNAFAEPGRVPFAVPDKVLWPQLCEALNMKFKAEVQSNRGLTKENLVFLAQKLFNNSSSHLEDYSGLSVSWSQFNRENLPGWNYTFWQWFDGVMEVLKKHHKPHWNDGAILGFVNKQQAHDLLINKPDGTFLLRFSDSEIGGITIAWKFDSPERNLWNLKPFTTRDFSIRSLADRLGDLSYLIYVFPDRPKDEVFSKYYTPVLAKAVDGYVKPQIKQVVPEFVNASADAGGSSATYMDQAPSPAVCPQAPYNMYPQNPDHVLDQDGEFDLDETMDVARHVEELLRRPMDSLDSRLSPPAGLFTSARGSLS", "test": "Inhibition of STAT5 dimerization in human MDA-MB-231 cells assessed as inhibition of STAT5-STAT5 DNA binding activity at 5 uM after 24 hrs by EMSA", "assay_type": "cell-based", "how_it_was_run": "(§2)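 MDA-MB-231 cells were treated at 5 µM for 0-24 h before nuclear extract preparation. Extracts were incubated with biotin-labeled probe for 30 min at room temperature, then analysed by EMSA.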"}, "[3]": {"system": "Mus musculus", "test": "Toxicity in BALB/c nude mouse xenografted with human MDA-MB-231 cells assessed as spleen damage at 2.5 to 10 mg/kg, po qd administered for 32 days by H&E staining based light microscopy", "assay_type": "organism-based", "details": "in vivo, 768 h", "how_it_was_run": "as §1"}, "[4]": {"test": "Antiproliferative activity against human BkPC-3 cells after 24 hrs by MTT assay", "assay_type": "functional, cell-based", "details": "BkPC-3, 24 h", "how_it_was_run": "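Cells were seeded at 3000 per well and incubated 24 h at 37 °C. Compounds were added in triplicate with 10% FBS: 0.1-10 or 0.1-20 µM for cancer lines, 3.125-400 µM for MCF-10A. Viability was read by MTT absorbance at 595 nm, with IC50 fitted from the curves. DMSO stocks were 20 mM.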"}, "[5]": {"target": "T2, Signal transducer and activator of transcription 1-alpha/beta (Homo sapiens) (UniProt P42224)", "T2 sequence (whole entry)": "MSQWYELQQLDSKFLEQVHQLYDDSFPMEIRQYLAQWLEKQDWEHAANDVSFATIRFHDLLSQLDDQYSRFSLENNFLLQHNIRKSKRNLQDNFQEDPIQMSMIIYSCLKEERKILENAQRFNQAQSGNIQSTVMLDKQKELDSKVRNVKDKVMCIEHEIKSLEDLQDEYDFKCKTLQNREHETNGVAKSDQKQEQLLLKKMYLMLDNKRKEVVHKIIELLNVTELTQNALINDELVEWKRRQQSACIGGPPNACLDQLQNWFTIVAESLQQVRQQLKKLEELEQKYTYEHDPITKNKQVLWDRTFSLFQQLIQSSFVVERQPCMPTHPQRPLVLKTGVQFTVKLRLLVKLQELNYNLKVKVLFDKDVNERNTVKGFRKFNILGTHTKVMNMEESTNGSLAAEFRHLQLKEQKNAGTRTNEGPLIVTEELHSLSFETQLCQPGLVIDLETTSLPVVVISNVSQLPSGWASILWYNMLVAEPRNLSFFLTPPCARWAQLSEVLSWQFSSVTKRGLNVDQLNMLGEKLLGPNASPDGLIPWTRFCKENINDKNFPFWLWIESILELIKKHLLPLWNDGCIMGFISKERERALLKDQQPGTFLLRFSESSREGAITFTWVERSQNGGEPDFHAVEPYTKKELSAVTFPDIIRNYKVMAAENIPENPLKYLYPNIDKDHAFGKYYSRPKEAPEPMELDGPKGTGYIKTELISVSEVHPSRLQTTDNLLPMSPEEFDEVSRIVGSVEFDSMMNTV", "test": "Inhibition of STAT1 dimerization in human MDA-MB-231 cells assessed as inhibition of STAT1-STAT1 DNA binding activity at 5 uM after 24 hrs by EMSA", "assay_type": "cell-based", "how_it_was_run": "as §2"}, "[6]": {"system": "Mus musculus", "test": "In vivo inhibition of STAT3 in po dosed BALB/c nude mouse xenografted with human MDA-MB-231 assessed as reduction in p-STAT3(Y705) level administered as qd for 32 days by Western blot analysis", "assay_type": "functional, organism-based", "how_it_was_run": "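Whole-cell lysates from MDA-MB-231 xenograft tumors of mice dosed orally at 2.5, 5 or 10 mg/kg were immunoblotted for P-STAT3(Y705), T-STAT3 and GAPDH.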"}, "[7]": {"test": "Selectivity ratio of IC50 for human MCF-10A cells to IC50 for human MDA-MB-231 cells", "how_it_was_run": "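MTT viability assay. MCF-10A was grown in RPMI-1640 and MDA-MB-231 in DMEM, each with 10% FBS. Cells were seeded at 3000 per well and left 24 h at 37 °C. Compound was then added in triplicate with 10% FBS, at 0.1-10 µM for the cancer cells and 3.125-400 µM for MCF-10A. Absorbance was read at 595 nm. The ratio is IC50 for MCF-10A over IC50 for MDA-MB-231.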"}, "[8]": {"target": "Signal transducer and activator of transcription 3 (Homo sapiens, UniProt P40763)", "sequence (P40763 whole entry)": "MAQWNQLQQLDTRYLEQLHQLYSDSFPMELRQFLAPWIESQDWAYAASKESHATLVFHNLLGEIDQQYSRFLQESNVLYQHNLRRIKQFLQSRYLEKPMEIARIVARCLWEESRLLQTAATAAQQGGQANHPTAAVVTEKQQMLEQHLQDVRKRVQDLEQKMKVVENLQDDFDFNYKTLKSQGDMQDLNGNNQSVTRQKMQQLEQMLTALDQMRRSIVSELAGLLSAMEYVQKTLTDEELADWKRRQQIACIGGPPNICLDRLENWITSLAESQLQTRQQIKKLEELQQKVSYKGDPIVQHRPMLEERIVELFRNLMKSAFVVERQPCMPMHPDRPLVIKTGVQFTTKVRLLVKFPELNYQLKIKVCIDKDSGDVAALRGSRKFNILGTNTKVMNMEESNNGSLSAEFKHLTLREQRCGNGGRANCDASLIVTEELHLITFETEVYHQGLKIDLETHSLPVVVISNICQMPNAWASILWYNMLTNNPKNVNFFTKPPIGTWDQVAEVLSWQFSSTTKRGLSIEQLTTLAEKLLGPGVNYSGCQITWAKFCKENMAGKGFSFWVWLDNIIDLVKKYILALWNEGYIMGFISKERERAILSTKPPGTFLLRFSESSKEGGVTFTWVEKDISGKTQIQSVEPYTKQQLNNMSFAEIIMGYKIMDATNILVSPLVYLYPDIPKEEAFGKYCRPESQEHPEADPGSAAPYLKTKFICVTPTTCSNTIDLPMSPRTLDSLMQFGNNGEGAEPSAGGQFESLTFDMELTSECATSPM", "test": "Displacement of 5-FAM-SpYLPQTV from STAT3 (unknown origin) at pY705 site after 30 mins by fluorescence polarization assay"}, "[9]": {"test": "Apparent volume of distribution in Sprague-Dawley rat plasma at 1 mg/kg, iv measured after 24 hrs by UPLC analysis", "assay_type": "ADME, organism-based", "details": "read-out: Vz", "how_it_was_run": "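Rat plasma sampled from 2 min to 24 h after a single i.v. (1 mg/kg) or p.o. (10 mg/kg) dose. Parameters were derived from the concentration-time profiles. The bioanalytical method was validated to FDA guidelines for selectivity, linearity, LLOQ, accuracy, precision, recovery, matrix effect and stability.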"}}, "note": "Calls of active or inactive are those of the source. No cut-off for these calls is given here."}
{"smiles": "NS(=O)(=O)c1cccc2c1C(=O)C=C(Nc1ccccc1N1CCNCC1)C2=O", "values": [{"measurement": "Activity", "setting": "[1]", "value": "Non-Toxic"}, {"measurement": "inhibition", "setting": "[2]", "value": "inactive"}, {"measurement": "Activity", "setting": "[3]", "value": "Non-Toxic"}, {"measurement": "IC50", "setting": "[4]", "value": 5.1, "unit": "µM"}, {"measurement": "inhibition", "setting": "[5]", "value": "Active"}, {"measurement": "inhibition", "setting": "[6]", "value": "Dose-dependent effect"}, {"measurement": "Ratio IC50", "setting": "[7]", "value": 184}, {"measurement": "Ki", "setting": "[8]", "value": 440, "unit": "nM"}, {"measurement": "Vd", "setting": "[9]", "value": 4.94, "unit": "L/kg"}]}
